ChEMBL document CHEMBL4513216, “Probing the Open Global Health Chemical Diversity Library for Multistage-Active Starting Points for Next-Generation Antimalarials” (ACS Infect Dis, 2020)

Test: Toxicity liver stage against HepG2, at 10uM
Type: cell-based
Parameters: test concentration 10 uM, cell line HepG2-A16-CD81EGFP
Conditions: human, HepG2-A16-CD81EGFP cells; read-out: INHIBITION
Method in brief: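 Uninfected HepG2-A16-CD81EGFP cells, 3 × 10^3 per well, 1536-well, plated on prespotted compound at 10 μM final, parasite-free screening media added to match infected plates; puromycin 10 μM positive, DMSO 0.5% negative; run in parallel with 48 h PbLuc assay at 37 °C, 5% CO2; viability by CellTiter-Glo luminescence, normalized to controls.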

| Compound | cytotoxicity at 10 µM [%] |
| --- | --- |
| COCCOc1ccnc(-c2noc([C@@H]3CCCN3CC(C)(C)C)n2)c1 | -12.7 |
| Cc1ccc(S(=O)(=O)NC[C@H]2OC[C@@H](NCc3ccncc3)[C@@H]2O)cc1 | 2.6 |
| O=C(Nc1cccnc1-n1cc(Cl)cn1)C1CCCCC1 | -39 |
| CCc1cnc2c(c1Nc1ccc(C)c(F)c1)c(=O)n(C)c(=O)n2C | -2.5 |
| CCOc1ccc(CNC(=O)c2cnc(OC)nc2)cc1 | -0.121 |
| O=C(COc1ccc(Cl)cc1)Nc1cnc(N2CCOCC2)nc1 | -8.18 |
| Cc1nc(Nc2ccccn2)cc(N2CCN(S(C)(=O)=O)CC2)n1 | 3.96 |
| COCC(=O)N1CC[C@H]2[C@H]1CCN2CC(C)C | 1.18 |
| Cc1ccc(N2CCO[C@H]3CN(C(=O)c4cccc(C)n4)C[C@H]32)nn1 | 4.94 |
| c1ccc(COC[C@]23COC[C@H]2CN(c2ncccn2)C3)nc1 | 2.14 |
| O=c1cc(Cn2ccnc2)nc2n1CCCN(Cc1cccs1)C2 | 0.312 |
| Cc1ncsc1CN1CC[C@H]2OCC[C@@]2(C(=O)NCC2CC2)C1 | 2.4 |
| COc1c(C(=O)NCC(C)C)nnn1Cc1ccccc1 | 12 |
| O=C(c1cc(C2CC2)on1)N1C[C@H]2CC[C@](O)(c3ccccc3F)[C@H]2C1 | 5.37 |
| O=C(Nc1cc(CCC2CCN(CCO)CC2)ccn1)c1ccccn1 | -4.03 |
| CN1CCNCC(Cc2cnc3ccccc3c2)C1 (stereo not given) | -12.4 |
| NC(=O)c1cccc(C2CCN(c3ncccn3)CC2)n1 | 0.00505 |
| CC(C)CN1CCCC1c1cc[nH]n1 (stereo not given) | 9.95 |
| Cc1noc(C)c1-c1ccc(C2CCCN2C(=O)Cn2ccnc2)nc1 (stereo not given) | -10.2 |
| CCc1nnc(Nc2cccc(C3CCN(S(=O)(=O)N(C)C)CC3)n2)s1 | -16.2 |
| Cc1cc(C(=O)N2CCc3nc4sc(C)cc4c(=O)n3CC2)on1 | -16.2 |
| COCCN1CCC(Cc2cnc(-c3ccccc3C(=O)O)cn2)CC1 | -11.9 |

| Compound | cytotoxicity at 10 µM [%] |
| --- | --- |
| Cc1cc(-c2cnc(N3CCOCC3)nc2-c2ccc(C)s2)on1 | -5.72 |
| O=C(C1CCCC1)N1CC2(CCN(C3COC3)C2)OCc2ccccc21 (stereo not given) | 4.92 |
| O=C(C1CCCC1)N1CC2(CCN(C3COC3)CC2)Cc2ccccc21 | 7.91 |
| OCc1c(Cl)ncn1-c1ccc(F)cc1 | 6.61 |
| Cc1ccc(F)c(S(=O)(=O)NCc2[nH]ncc2Br)c1 | 0.67 |
| O=C(COCC1CCCO1)N(Cc1cccnc1)c1ccc(F)cc1 (stereo not given) | -2.04 |
| COc1ccc(C(C)CCNC2CCN(c3ccccn3)CC2)cc1 (stereo not given) | 5.29 |
| CCN(Cc1ncc(C(C)(C)C)o1)Cc1ccccc1C | -9.11 |
| Cc1nc(C(=O)N(CC(=O)N(C)C)CC(F)(F)F)c2ccccn12 | -16.4 |
| CC(C)c1noc(C(C)N2CCN(Cc3nc4ccccc4[nH]3)CC2)n1 (stereo not given) | -2.16 |
| CCN(CC)CC(=O)N1CCN(CCc2ccncc2)CC1 | -44.7 |
| O=C(CC1CCN(c2ncnc3ccccc23)CC1)N1CCCC1 | 35.1 |
| Cc1ccc(CN(Cc2cc(C)no2)C2CC2)cc1 | -5.17 |
| O=C(CNc1cc(-n2cnnn2)ccc1F)NCc1ccccc1 | -6.2 |
| O=C(NCC(O)COc1ccccc1)Nc1nncs1 (stereo not given) | 0.555 |
| CN(C)c1ccc(C(=O)NCc2cccnc2-n2cncn2)cc1F | 2.84 |
| CS(=O)(=O)c1ccc(NC(=O)CSc2ccc3c(c2)CCC3)cn1 | 11.8 |
| CNS(=O)(=O)c1cccc(C(C)NCc2cccc(C)c2C)c1 (stereo not given) | 9.44 |
| Cc1ccc(CNC(=O)NC2CCCc3c2cnn3CCO)cn1 (stereo not given) | -11.8 |
| Cc1cc(NC(=O)c2ccccc2Br)n(C)n1 | -6.61 |
| COc1cc(C(=O)N(Cc2ccco2)C2CC2)cc(OC)c1OC | 4.53 |
| CC(CN1CCOCC1)NC(=O)NCCc1ccc(Cl)s1 (stereo not given) | -8.36 |

| Compound | cytotoxicity at 10 µM [%] |
| --- | --- |
| Cc1ncc(CN(C)C(=O)Nc2cccc(CN3CCOC3=O)c2)s1 | -2.27 |
| CCc1cc(C)nc(N2CCN(C(C)c3nc(C)no3)CC2)n1 (stereo not given) | -2.64 |
| CNC(=O)CCCNCc1c(C)nn(CC(C)C)c1N(C)C | -2.51 |
| CCOCCN1CCc2cncnc2C1 | -20.7 |
| Cc1csc(C(C#N)C(=O)NCc2ccccc2)n1 (stereo not given) | 4.02 |
| CC(Cn1cccn1)NCc1cnc(N2CCCC2)nc1 (stereo not given) | -13 |
| COc1ccccc1C1(CNc2snc(Cl)c2C#N)CCOCC1 | 10.2 |
| N#Cc1ccc(CNC(=O)NCCNC(=O)C2CCCC2)c(F)c1 | 4.17 |
| CCC(=O)N1CCC2(C=C(C(=O)N(C)C)c3ccccc32)CC1 | -87.3 |
| Cc1cccc(CN2C[C@@H]3CN(C(=O)C4CCOC4)C[C@@H]3C2=O)c1 (stereo not given in full) | -114 |
| O=C(c1ccoc1)N1CCC2(CCCN(c3ncc(F)cn3)C2)C1 (stereo not given) | -98.3 |
| Cn1nc(C(=O)N2CCOCC2)c2c1CN(CC1CCC1)C2 | -103 |
| Cn1nc(COc2cccnc2)c2c1CCN(c1ncccn1)C2 | -105 |
| COCCC(=O)N1CCC2(COCc3cnc(N(C)C)nc32)C1 (stereo not given) | -64.8 |
| c1coc(CN2CCO[C@@]3(CCC[C@@H]3COCc3nccs3)C2)c1 | -73.5 |
| C=C(C)COc1cccc(C(=O)N2CCC3(CCOCC3)CC2)c1 | -47.1 |
| Cn1ncc2c(NC3CN4CCC3CC4)nc(-c3ccncc3)nc21 (stereo not given) | 41.1 |
| c1csc(CN2CCCN(c3ccc(Cn4ccnc4)cn3)CC2)c1 | -18.2 |
| Cc1n[nH]c(C)c1CCC(=O)NCC1COc2ccccc2C1 (stereo not given) | -40.2 |
| CCC(CO)N(Cc1cccc(-n2cccn2)c1)Cc1cccs1 (stereo not given) | 7.63 |
| Cc1cc(N2CCC(CO)(CC3CCCCO3)CC2)nc2ccccc12 (stereo not given) | 5.51 |
| Nc1nccc(N2CCNC(C(=O)NCc3ccccn3)C2)n1 (stereo not given) | -48.5 |

| Compound | cytotoxicity at 10 µM [%] |
| --- | --- |
| CCOc1ccnc(NCc2nc(C)cc(C(F)(F)F)n2)n1 | -10.1 |
| CC(=O)Nn1c(C)cc(CN2CCC(C(=O)N3CCCC3)CC2)c1C | 1.57 |
| Cc1nc[nH]c1-c1nccn1-c1cccc(CN2CCCC2)c1 | 4.36 |
| OCc1ccc(-c2c(-c3ccccc3)ncn2CCN2CCOCC2)o1 | -18.9 |
| CCCN1CCC(CC(=O)N[C@H](C(=O)O)c2cccc(F)c2F)CC1 | 3.78 |
| CCc1cc(NCc2cc3n(n2)CCCN(S(C)(=O)=O)C3)nc(C)n1 | -1.52 |
| CN1CCC(N(CCc2ccccc2)C(=O)c2ccc(C#N)cc2)CC1 | -2.37 |
| CN1CCCN(C(=O)c2cc(CN(C)CCc3ccccc3)on2)CC1 | -15.3 |
| Cc1cc(CN[C@@H](Cc2ccccc2)C(N)=O)c(C)s1 | -0.527 |
| Cc1nc2ccccc2nc1NCc1nnc2n1CCC2 | -1.8 |
| O=C(O)Cc1cccc(-n2ccnc2-c2ccc(Cl)s2)c1 | 0.185 |
| CC(C)CN1CC2(CCN(C(=O)C3CNC(=O)N3)CC2)CC1=O (stereo not given) | 2.18 |
| Cc1ccc(NC2(C(=O)NCCCN)CCCC2)cc1 | 1.58 |
| Cc1nn(C)c2nc(N(CCN(C)C)C3CCCC3)sc12 | -1.93 |
| O=C1CCCCN1CCc1nc(-c2cccnn2)no1 | -5.67 |
| CCc1nnc(CN(C)c2nc(C(C)C)nc3c2cnn3C)o1 | -9.52 |
| COC[C@@]12CC[C@@H](N3CCOCC3)C[C@H]1CCN(c1ncccn1)C2 | -11.9 |
| CC(C)c1cc(CN2CCC(CC(=O)O)CC2)no1 | -2.53 |
| O=C(COc1cccc(F)c1)N1C[C@@H](O)[C@H](N2CCCC2)C1 | -4.22 |
| CCc1cc(C(=O)N2CCCC2c2nc(C)c(F)c(O)n2)on1 (stereo not given) | 0.626 |
| CCOc1ccc(Cl)c(C(=O)N2CCN(c3cnccn3)CC2)n1 | -4.89 |
| CC(C)c1n[nH]c(C2CN(C(=O)c3csnn3)CCO2)n1 (stereo not given) | -4.89 |

| Compound | cytotoxicity at 10 µM [%] |
| --- | --- |
| COc1cc(C)ccc1OCCC(=O)N1CCCC1Cn1cccn1 (stereo not given) | -7.81 |
| Cn1ncc2c(=O)[nH]c(CN3CCC(Cc4ccccc4)CC3)nc21 | -2.28 |
| Cn1ccnc1CN1CCN(c2ccc(C#N)cc2F)CC1 | -2.06 |
| Cc1cc(C)n(-c2ccc(CNCc3ccc(OC(C)C)cc3)cn2)n1 | -6.95 |
| CCN(CC)C(=O)Cn1ccc2cc(NC(=O)C3CC3)ccc21 | -3.87 |
| Cc1nc(-c2ccsc2)ccc1C(=O)NCCC1CCCO1 (stereo not given) | -9.75 |
| Cc1nccn1C1CCCN(C(=O)c2cc(O)nc3ccccc23)C1 (stereo not given) | -6.9 |
| CN(CC1CCCCC1)C(=O)c1ccc(-n2ncc(C#N)c2N)cc1 | 0.347 |
| COc1ccc(CN2CCc3sccc3C2C)cc1CN1CCOCC1 (stereo not given) | -0.782 |
| Cc1noc([C@@H]2CCO[C@@H]3CCN(Cc4ccc(C)s4)C[C@@H]32)n1 | -77.6 |
| CNC(=O)CN1CCOCC2(CCCN(Cc3ccc(F)cc3)C2)C1 (stereo not given) | 6.88 |
| c1cnn(CCCO[C@@H]2CC[C@H]3[C@H]2OCCN3CC2CC2)c1 | 5.93 |
| COc1ncc(C2(O)CCN(Cc3c(F)cccc3F)CC2)c(OC)n1 | 5.29 |
| Cc1ncnc2c1CCN(CC(=O)N(C)C)CC2 | -101 |
| O=C(c1cnccn1)N1CCC2(CC1)CCN(Cc1ccccn1)C2=O | 0.108 |
| CS(=O)(=O)N1Cc2cnn(CC3CC3)c2C(COCC2CC2)C1 (stereo not given) | 9.43 |
| CN(C)Cc1cnc2n1CCN(C(=O)Cc1ccc(F)cc1)CC2 | -8.96 |
| Cn1ccnc1CN1CCC2(CC(=O)N(c3ccsc3)C2)C1 (stereo not given) | -82.7 |
| CN(C)CC(=O)N1C[C@H]2CCC[C@@]2(COc2ccccn2)C1 | 3.88 |
| O=C(c1ccccc1)N1C[C@@H]2CCCO[C@@H]2[C@H](N2CCCC2)C1 | -2.02 |
| Cc1ccc(C(=O)N2C[C@@H]3CCCO[C@@H]3[C@H](N3CCOCC3)C2)cn1 | -3.4 |
| CCN1CCO[C@]2(CCC[C@H]2COCc2csc(C)n2)C1 | 0.153 |
